# Measured values published in PubChem BioAssay.
# The source made the active and inactive calls.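 The calls were made as follows, unless noted: active = inhibition above 20% together with a positive visual image hit; inconclusive = visual image hit but inhibition not above 20%; inactive = no visual image hit.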
# Tests used:
# [1] = inhibitors of TNFa-induced NFkB p65 translocation, primary screen, imaging, HUVEC, MLSMR starter and 10KST1 sets (AID 438); conditions: HUVEC TNFa-induced p65 nuclear translocation; cell count: measured here: nuclei count (cytotoxicity indicator), at 2.08 µM; inhibition: at 2 µM, stronger effect = higher value, 0% TNFa-plus-vehicle, 100% no-TNFa wells;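 also: compound added about 3h40 before a 20 min TNFalpha stimulation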;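 as to inhibition: signal is the nuclear over cytoplasmic p65 intensity ratio per well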
# [2] = inhibitors of mutant huntingtin aggregation, primary screen, imaging, exon1htt(103Q)mCFP cells, high-content imaging (AID 483;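 active = visual image review flags a hit and inhibition of aggregation exceeds 20%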;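 also: compound exposure lasted 3 days before fixation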;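 as to nuclei count: percent of the per-plate median nuclei count of sample wells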); conditions: exon1htt(103Q)mCFP cell line, aggregate imaging, at 2 µM; inhibition of aggregation: stronger effect = higher value; nuclei count: measured here: cell count, toxicity
# [3] = inhibitors of E-selectin induction by TNFa, primary screen, imaging, HUVEC, immunofluorescence, MLSMR starter and 10KST1 sets (AID 487;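 active = visually confirmed hit in the image check and inhibition above 20%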;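 as to inhibition: signal is fraction of cell area covered by stained E-selectin grains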;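 as to nuclei count: 100% = median nuclei count of all wells on the same plate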); conditions: HUVEC TNFalpha-induced E-selectin immunofluorescence imaging, at 2 µM; inhibition: stronger effect = higher value; nuclei count: measured here: cell number, toxicity
# [4] = biological target: Voltage-gated potassium channel subunit beta-2 (Rattus norvegicus) (UniProt P62483); experiment: KvBeta enzyme negative modulators, primary screen, biochemical, NADPH fluorescence (AID 622;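 active = fluorescence slope higher than the sample average by over 3 SD, cut at about -0.22 in these data, passing the limit was not always enough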;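 also: slope of raw intensity against log time taken from 70 to 1610 s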); conditions: recombinant KvBeta, 4-cyanobenzaldehyde reduction, at 10 µM, stronger effect = higher value
# Chain of Voltage-gated potassium channel subunit beta-2 (Rattus norvegicus) (P62483 whole entry, looked up): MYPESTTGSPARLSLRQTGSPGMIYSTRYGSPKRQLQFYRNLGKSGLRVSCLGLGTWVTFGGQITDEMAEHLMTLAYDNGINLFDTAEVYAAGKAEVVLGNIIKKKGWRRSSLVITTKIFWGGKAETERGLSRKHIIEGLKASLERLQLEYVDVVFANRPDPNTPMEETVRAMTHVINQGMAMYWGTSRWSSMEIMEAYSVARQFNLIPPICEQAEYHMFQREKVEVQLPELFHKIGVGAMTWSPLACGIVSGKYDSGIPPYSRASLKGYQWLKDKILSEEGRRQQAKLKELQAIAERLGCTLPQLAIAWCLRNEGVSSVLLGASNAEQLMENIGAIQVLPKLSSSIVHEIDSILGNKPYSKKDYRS
# [5] = biological target: Voltage-gated potassium channel subunit beta-2 (Rattus norvegicus) (UniProt P62483); experiment: KvBeta positive modulators, primary screen, biochemical, NADPH fluorescence (AID 623;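 active = NADPH fluorescence slope more negative than the mean of all samples by about 3 SD, 99.7% confidence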;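 also: fluorescence intensity change per second fitted from 20 to 320 s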); conditions: Recombinant KvBeta, NADPH fluorescence decrease slope, 10 min; at 10 µM; stronger effect = lower value
# [6] = biological target: Muscarinic acetylcholine receptor M4 (Homo sapiens) (UniProt P08173); experiment: compounds altering M4/GIRK thallium flux, either direction, primary screen, M4 allosteric agonist project, cell-based, HEK293 M4/GIRK, BTC-AM (AID 625;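 active = fluorescence slope after compound addition differing from the mean of all tested samples at 99.7% confidence, mostly higher but some lower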;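 also: thallium influx through GIRK channels coupled to M4 in HEK293 cells with BTC-AM dye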); conditions: at 10 µM, actives lie on both sides
# Chain of Muscarinic acetylcholine receptor M4 (Homo sapiens) (P08173 whole entry, looked up): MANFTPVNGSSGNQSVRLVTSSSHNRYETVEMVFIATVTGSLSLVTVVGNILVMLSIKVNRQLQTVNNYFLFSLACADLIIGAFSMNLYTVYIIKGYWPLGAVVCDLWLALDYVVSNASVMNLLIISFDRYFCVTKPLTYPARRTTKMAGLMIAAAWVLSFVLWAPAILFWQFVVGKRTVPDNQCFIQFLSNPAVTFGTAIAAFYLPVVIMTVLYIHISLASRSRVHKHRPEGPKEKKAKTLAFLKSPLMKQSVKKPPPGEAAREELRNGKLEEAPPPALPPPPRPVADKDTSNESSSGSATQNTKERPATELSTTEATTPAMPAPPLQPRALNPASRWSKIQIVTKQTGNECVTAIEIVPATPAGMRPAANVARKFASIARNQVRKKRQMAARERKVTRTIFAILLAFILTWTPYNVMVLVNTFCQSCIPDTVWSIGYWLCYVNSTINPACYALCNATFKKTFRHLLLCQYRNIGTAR
# Method in brief: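 Material: M4/GIRK1/GIRK2 stable HEK293 cell line. Medium: pH 7.3 thallium assay buffer. Dosing: single compound concentration, 10 µM final. Schedule: 1 h dye loading, 2 min kinetic read. Measured by: kinetic fluorescence with BTC-AM dye. Read-out: post-addition slope, 15–24 s, of baseline-normalized fluorescence. Benchmarks: carbachol and DMSO controls.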
# [7] = inhibitors of Sendai virus-induced IRF3 signaling, primary screen, TLR/RLR signaling modifier project, cell-based, Sendai virus stimulus, luciferase, 10K MLSCN set (AID 602276;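 active = inhibition at or above 50% at 10 µM; inactive = inhibition below 50%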;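 also: firefly luciferase from ISG56 promoter only with Renilla not read in this screen; 0% = Sendai virus plus DMSO and 100% = medium plus DMSO without virus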); conditions: HEK293 RL24 IRF3 luciferase reporter, at 10 µM, stronger effect = higher value
# [8] = inhibitors of poly I:C-induced TLR3 signaling, primary screen, cell-based, poly I:C stimulus, luciferase, 10K MLSCN set (AID 602277;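 active = inhibition of the reporter signal at or above 50%; inactive = inhibition below 50%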); conditions: HEK293-TLR3 RL24 IRF3 luciferase reporter, at 10 µM, stronger effect = higher value
SMILES,cell count [1],inhibition [1],inhibition of aggregation [2],nuclei count [2],inhibition [3],nuclei count [3],fluorescence slope [4],NADPH fluorescence slope [5],fluorescence slope [6],inhibition [7],inhibition [8]
CC(C)CCNC(=O)CCNS(=O)(=O)c1ccc(Cl)cc1,538,-19.2% (inactive),1.9% (inactive),79.8%,-36.9% (inactive),91.3%,-0.566 (inactive),-1.2e-05 (inactive),0.00577 (inactive),22.9% (inactive),25.9% (inactive)
Cc1nn(Cc2ccccc2)c(C)c1NC(=O)CCC(=O)O,667,23.6% (active),-6.6% (inactive),112%,17.9% (inactive),105%,-0.49 (inactive),1.1e-05 (inactive),0.00488 (inactive),-5.04% (inactive),-12.9% (inactive)
O=C(CN1C(=O)c2cccc3cccc1c23)N1CCN(c2ccccc2)CC1,512,-50% (inactive),2.8% (inactive),108%,-27.9% (inactive),101%,-0.127 (inactive),-6.1e-06 (inactive),0.00738 (inactive),-2.31% (inactive),2.78% (inactive)
O=C(Nc1nc(-c2ccccc2)cs1)C1CCCCN1S(=O)(=O)c1ccccc1 (stereo not drawn),509,6.9% (inactive),-0.8% (inactive),101%,-18.7% (inactive),96.2%,-0.659 (inactive),1.4e-05 (inactive),0.00633 (inactive),-0.318% (inactive),1.39% (inactive)
CCn1c(=O)cc(SCC(=O)NCCN2CCN(Cc3ccccc3)CC2)c2ccccc21,478,4.3% (inactive),21.3% (inactive),93.3%,14.7% (inactive),108%,-0.559 (inactive),3.3e-05 (inactive),0.00537 (inactive),16.8% (inactive),47.8% (inactive)
CN=C(C)C1=C(O)C(C(=O)OC)C(C)(C)CC1=O (stereo not drawn),506,5% (inactive),-7.4% (inactive),108%,-187% (inactive),122%,-0.54 (inactive),-0.00011 (inactive),0.00531 (inactive),16.6% (inactive),16.6% (inactive)
COC(=O)COc1ccc(C(=O)OC)cc1,384,5% (inactive),9.9% (inactive),100%,-33.2% (inactive),102%,-0.456 (inactive),1.1e-05 (inactive),0.00492 (inactive),6.44% (inactive),10.8% (inactive)
Nc1cc(C(=O)O)ccc1Nc1ccc(F)c(F)c1,693,-22.9% (inactive),-0.6% (inactive),124%,6.9% (inactive),96.9%,-0.44 (inactive),0.000103 (inactive),0.00669 (inactive),-5.42% (inactive),-4.51% (inactive)
CC1(C)Cc2noc(N)c2C(C)(C)N1OC(=O)c1ccccc1,322,2.4% (inactive),1.8% (inactive),99%,-48.1% (inactive),126%,-0.463 (inactive),1.8e-05 (inactive),0.00527 (inactive),-2.74% (inactive),5.08% (inactive)
CCN(CC)C(=O)CSc1nc2ccccc2c(=O)n1CCC(=O)NCc1ccc(F)cc1,471,-6.6% (inactive),15.2% (inactive),108%,-22% (inactive),112%,-0.516 (inactive),5.1e-05 (inactive),0.00599 (inactive),-10.2% (inactive),-7.71% (inactive)
COC(=O)C(C)C1Sc2ccccc2NC1=O (stereo not drawn),306,3.6% (inactive),-4.9% (inactive),89.5%,-37.7% (inactive),131%,-0.28 (inactive),-5.2e-05 (inactive),0.00684 (inactive),12.5% (inactive),-8.12% (inactive)
CC(=O)c1ccc(Oc2cc(C)nc(-n3nc(C)cc3C)n2)cc1,468,-15.6% (inactive),-50.7% (inactive),1.1%,-17.9% (inactive),102%,-0.547 (inactive),1.9e-05 (inactive),0.00511 (inactive),-4.86% (inactive),78.2% (active)
CCOC(=O)c1ccc(NC(=O)CCNc2c(N3CCCC3)c(=O)c2=O)cc1,266,0% (inactive),26.6% (inactive),70.7%,-20.2% (inactive),117%,-0.609 (inactive),5.7e-06 (inactive),0.00478 (inactive),4.44% (inactive),10.6% (inactive)
O=C1CC(N2CCOCC2)C(=O)N1c1ccc2c(c1)OCO2 (stereo not drawn),459,7.5% (inactive),-9.9% (inactive),105%,-175% (inactive),120%,-0.574 (inactive),-3.1e-05 (inactive),0.00505 (inactive),4.21% (inactive),10.1% (inactive)
O=C(Cc1ccccc1)Nc1nnc(-c2cccs2)s1,373,-5.4% (inactive),-3.5% (inactive),115%,-11.8% (inactive),130%,-0.521 (inactive),-1.2e-05 (inactive),0.00894 (inactive),7.41% (inactive),-69.9% (inactive)
CC(=O)N1C(=O)C2(C(C#N)=C(N)Oc3cc(C)oc(=O)c32)c2ccccc21 (stereo not drawn),438,3.8% (inactive),-2.1% (inactive),108%,-54.5% (inactive),110%,-0.511 (inactive),-0.00027 (inactive),0.00547 (inactive),-9.7% (inactive),-6.69% (inactive)
CC(=O)Nc1cccc(NC(=O)CSc2nnnn2C)c1,754,-2.1% (inactive),-16.5% (inactive),104%,-135% (inactive),131%,-0.481 (inactive),-5.6e-05 (inactive),0.00501 (inactive),21.2% (inactive),13.5% (inactive)
CC(Oc1ccc(Br)cc1)C(=O)N1CCc2ccccc21 (stereo not drawn),406,6.3% (inactive),22.4% (inactive),104%,-97.2% (inactive),119%,-0.486 (inactive),5.9e-05 (inactive),0.00581 (inactive),-4.76% (inactive),-9.35% (inactive)
O=C(O)CCCC(=O)NCCc1ccncc1,425,8.1% (inactive),-3.6% (inactive),112%,1.4% (inactive),112%,-0.519 (inactive),-7e-06 (inactive),0.00581 (inactive),3.6% (inactive),33.4% (inactive)
CCOc1cc(C)c(C(C)C)cc1S(=O)(=O)N1CCN(C)CC1,775,-2.4% (inactive),19% (inactive),93.4%,-3% (inactive),112%,-0.475 (inactive),1.9e-05 (inactive),0.00438 (inactive),-9.48% (inactive),-5.37% (inactive)
CCN1CCN(S(=O)(=O)c2ccc(S(=O)(=O)N(CC)Cc3ccccc3)cc2)CC1,579,-0.8% (inactive),-9.2% (inactive),104%,-27.9% (inactive),108%,-0.527 (inactive),4.3e-06 (inactive),0.00522 (inactive),16.4% (inactive),16.6% (inactive)
O=C(CCSc1nnc(-c2ccncc2)o1)Nc1ccccc1,680,-3.9% (inactive),1% (inactive),107%,-26.7% (inactive),114%,-0.512 (inactive),-6.6e-05 (inactive),0.0061 (inactive),1.76% (inactive),12.2% (inactive)
CCCCN(Cc1cc2cc(OC)ccc2[nH]c1=O)C(=O)COc1ccccc1,348,4.3% (inactive),-1.9% (inactive),117%,-53.3% (inactive),125%,-0.505 (inactive),-5e-05 (inactive),0.00376 (inactive),7.27% (inactive),13.1% (inactive)
O=c1c2c3c(sc2n2cnnc2n1CCc1ccccc1)CCCC3,660,-1.4% (inactive),3.7% (inactive),99.9%,-171% (inactive),130%,-0.543 (inactive),-2.6e-05 (inactive),0.00413 (inactive),2.46% (inactive),2.39% (inactive)
CCOc1ccccc1NC(=O)C1CCCN1C(=O)OCc1ccccc1 (stereo not drawn),438,6% (inactive),-8.5% (inactive),103%,-406% (inactive),152%,-0.544 (inactive),-4.2e-05 (inactive),0.0063 (inactive),4.99% (inactive),7.18% (inactive)
CCCN1CCN(C(=O)c2cn(CC(C)C)c(=O)c3cc(OC)c(OC)cc23)CC1,566,-25.1% (inactive),-3.2% (inactive),113%,-9.9% (inactive),105%,-0.441 (inactive),-4.3e-05 (inactive),0.00598 (inactive),15.6% (inactive),20.6% (inactive)
COc1ccccc1-n1c(SCC(N)=O)nnc1-c1ccccc1,737,19.3% (inactive),-24.2% (inactive),106%,-0.4% (inactive),80.6%,-0.484 (inactive),-3.5e-05 (inactive),0.00627 (inactive),13.3% (inactive),23.1% (inactive)
CC1(C)NC(=O)N(CNc2cc(Cl)ccc2Cl)C1=O,649,-17.4% (inactive),-1.9% (inactive),105%,0.8% (inactive),96.7%,-0.435 (inactive),-0.000384 (inactive),0.00524 (inactive),10.6% (inactive),21.9% (inactive)
